High-throughput results deposited in PubChem by Broad Institute.
SIRT5 block – SIRT5 desuccinylase inhibitors, primary screen, biochemical, fluorescence imaging, single point, set 5; Purified SirT5, succinyl-peptide AMC, trypsin-coupled fluorescence; inhibition, % at 15 µM; AID 652115, 2013; actives 1.1% (n = 330,000); in the data active = inhibition above about 15%
Target sequence (Q9NXA8 whole entry, looked up): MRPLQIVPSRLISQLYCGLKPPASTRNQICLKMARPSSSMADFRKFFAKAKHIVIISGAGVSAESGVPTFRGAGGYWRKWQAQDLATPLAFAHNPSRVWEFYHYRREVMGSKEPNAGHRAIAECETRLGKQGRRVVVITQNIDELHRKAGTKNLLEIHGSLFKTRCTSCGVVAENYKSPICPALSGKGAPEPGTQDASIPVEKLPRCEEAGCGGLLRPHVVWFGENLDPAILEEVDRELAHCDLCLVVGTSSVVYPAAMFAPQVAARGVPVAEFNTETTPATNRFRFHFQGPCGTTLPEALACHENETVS
CAL PDZ FP-1 – CAL PDZ peptide-binding inhibitors, primary screen, biochemical, fluorescence polarization, Cer-tagged CAL PDZ, HTS; AID 504414, 2011; actives 0.02% (n = 330,000); purified CAL PDZ, TMR-peptide fluorescence polarization, 1 h; inhibition, % at 20 µM;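 active = highest replicate inhibition of at least 40%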;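 note: plate controls were DMSO neutral control wells for no effect and unlabeled competitor peptide control wells for full effect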
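Control set: unlabelled peptide and DMSO controls / Material: purified CerCALP PDZ construct / Timing: 1 h incubation at room temperature before polarization reading / Doses: 20 µM, one dose / Detection: fluorescence polarization (mP)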
S100A4 MyoIIA – inhibitors of S100A4-myosin IIA peptide binding, primary screen, biochemical, fluorescence polarization, TAMRA-MyoIIA peptide. Protein S100-A4 (Homo sapiens), P26447. inhibition, % at 10.7 µM. actives 0.14% (n = 360,000);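 active = mean inhibition of at least 70% across replicates, with every replicate also reaching that level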
Target sequence (P26447 whole entry, looked up): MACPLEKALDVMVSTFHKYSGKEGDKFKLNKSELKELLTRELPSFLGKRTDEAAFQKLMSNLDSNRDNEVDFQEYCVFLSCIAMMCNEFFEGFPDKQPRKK
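Test system – S100A4 monomer (human) · Compound – single-point compound testing · Schedule – 5 min incubation before reading · Probe or stimulus – TAMRA-labelled myosin IIA heavy-chain peptide probe, 5 nM · Benchmarks – neutral control DMSO, positive control TFP · Medium – Calcium-containing HEPES buffer, pH 7.2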
CAL PDZ FP-2 – untagged CAL PDZ binding inhibitors, primary screen, biochemical, fluorescence polarization, HTS | Golgi-associated PDZ and coiled-coil motif-containing protein (Homo sapiens), Q9HD26 | purified CAL PDZ, TMR-peptide fluorescence polarization, 1 h | inhibition, % at 24.9 µM | AID 602252, 2012 | actives 0.92% (n = 300,000);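 active = mean inhibition of at least 30% with at least half of replicates also reaching 30%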;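 note: 0% = DMSO neutral control and 100% = excess unlabeled competitor peptide PRC23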
DENV2 CPE – inhibitors of DENV2 cytopathic effect, primary screen, cell-based, plate reader, single concentration; DENV2-infected cells, cytopathic effect rescue; CPE inhibition, % at 9.99 µM; actives 1.7% (n = 350,000); AID 651640, 2012; in the data active = CPE inhibition above about 20%, passing the limit was not always enough; tested in BHK-21 cells;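 note: 0% = median of neutral control wells and 100% = median of positive control wells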
ERAP1 HTS inh – human ERAP1 aminopeptidase inhibitors, primary screen, biochemical, single point, plate reader; Endoplasmic reticulum aminopeptidase 1 (Homo sapiens), Q9NZ08; recombinant ERAP1, Leu-AMC fluorescence, 60 min; inhibition, % at 10.7 µM; actives 0.15% (n = 340,000); AID 652197, 2013;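 active = mean replicate inhibition of at least 30%, or all replicates individually reaching that 30% level; inactive = mean below 30% and not every replicate reaching it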;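 note: 0% = neutral control wells and 100% = L-leucinethiol positive control wells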
Numbers without * were called inactive; ? = inconclusive; / = not tested or not shown. Shown are actives, neighbours in structure and some others; about 2.9% of the full set was active somewhere.

SMILES	SIRT5 block	CAL PDZ FP-1	S100A4 MyoIIA	CAL PDZ FP-2	DENV2 CPE	ERAP1 HTS inh
COCC#Cc1ccc2c(c1)O[C@@H](CN(C)S(=O)(=O)c1cccc(OC)c1)[C@H](C)CN([C@H](C)CO)S2(=O)=O	3.8	/	10.5	/	-5.2	2.3
O=C(c1cccnc1)N1CCCCN2[C@H](CO)[C@@H](c3ccc(C#Cc4ccccn4)cc3)[C@H]2C1	1.5	/	13.4	/	20.3*	-0.9
COc1ccc(-c2ccc3c(c2)O[C@@H](CN(C)Cc2cccnc2)[C@H](C)CN([C@H](C)CO)S3(=O)=O)cc1	1.4	/	-0.2	/	-8.2	0.6
COc1ccc(CN(C)C[C@H]2Oc3ccc(NC(=O)Cc4ccccc4)cc3CC(=O)N([C@H](C)CO)C[C@H]2C)cc1	1.2	/	5.3	/	-0.4	3.3
Cc1ccc(NC(=S)c2ccc(N(C)C)cc2)cc1	/	-1.3	/	-0.3	/	/
O=C(O)CCN1C(=O)/C(=C\c2cccc(OCC(=O)Nc3ccc(Cl)cc3)c2)SC1=S	1.5	-3.2	2.4	-2.0	0.0	-1.9
Nc1ncc(-c2ccc(F)cc2)nc1N1CCN(CCO)CC1	0.8	/	-1.8	/	27.2*	1.9
C[C@H]1CN([C@@H](C)CO)C(=O)c2cccc(NC(=O)Nc3ccc4c(c3)OCO4)c2O[C@@H]1CN(C)Cc1ccc(Cl)c(Cl)c1	-2.5	/	-5.2	/	1.4	3.2
CC(=O)N(C)C[C@H]1Oc2ncc(C3=CCCC3)cc2C(=O)N([C@@H](C)CO)C[C@@H]1C	-4.9	/	-11.4	/	0.3	2.1
COc1ccc(-c2c(NC(C)=O)n(C)c3ccccc3c2=O)cc1	/	16.6	/	45.0*	/	/
COc1ccc(NC(=O)Nc2cccc3c2O[C@@H](CN(C)Cc2ccc(Oc4ccccc4)cc2)[C@@H](C)CN([C@@H](C)CO)C3=O)cc1	15.3*	/	-20.0	/	?	1.3
CCS(=O)(=O)N1CCCCN2[C@H](CO)[C@@H](c3ccc(C#Cc4ccccc4OC)cc3)[C@@H]2C1	-1.5	/	-16.4	/	3.3	-0.6
C[C@@H]1CN([C@H](C)CO)S(=O)(=O)c2ccc(Br)cc2O[C@H]1CN(C)Cc1cccnc1	1.5	/	-2.5	/	15.2	0.7
Cc1ccc(S(=O)(=O)N2C(=O)[C@@H]3Cc4ccccc4CN3C2=O)cc1	17.0*	-0.4	-6.1	10.1	-2.0	1.4
O=C(/C=C/c1ccc(-c2ccc(F)cc2)o1)N1CCCC1	21.0*	-4.1	-5.7	-1.3	-1.3	8.1
CCCc1c(C)nc(N2CCN(c3ccc(F)cc3)CC2)[nH]c1=O	21.5*	-0.9	2.6	-2.2	1.2	1.2
CCCNC(=O)Nc1ccc2c(c1)OC[C@H](C)N(C(=O)C1CC1)C[C@H](C)[C@@H](OC)CN(C)C2=O	-0.6	/	92.6*	/	-8.8	0.6
C/C=C/c1ccc2c(c1)O[C@@H](CN(C)C(=O)NC1CCCC1)[C@@H](C)CN([C@@H](C)CO)S2(=O)=O	-3.0	/	-20.5	/	8.7	-0.9
COc1ccc(NC(=O)Nc2cccc3c2O[C@@H](CN(C)Cc2ccccc2)[C@@H](C)CN([C@@H](C)CO)C3=O)cc1	-0.7	/	16.6	/	-6.5	-2.1
Cc1ccc(C2=C(CC(=O)O)C(=O)CC2)cc1	/	0.8	/	-3.6	/	/
O=C(Nc1cccnc1)c1cccc(S(=O)(=O)N2CCc3ccccc32)c1	1.0	-2.6	3.1	72.8*	1.2	-2.2
Cc1noc(C)c1NC(=O)NCC[C@@H]1CC[C@H](NC(=O)Nc2cccc(F)c2)[C@H](CO)O1	-3.7	/	2.5	/	-2.4	0.3
CO[C@H]1CN(C)C(=O)c2ccc(NC(C)=O)cc2OC[C@H](C)N(Cc2ccccc2F)C[C@H]1C	6.9	/	-8.5	/	0.5	-1.5
C/C=C/c1ccc([C@H]2[C@@H](CO)N[C@@H]2CN(CC(C)C)C(=O)c2ccccn2)cc1	/	/	/	/	-8.2	/
C[C@@H]1CN([C@@H](C)CO)C(=O)c2cc(NC(=O)Nc3ccc(F)cc3)ccc2O[C@@H](C)CCCCO[C@H]1CN(C)Cc1ccccc1	-8.6	/	-5.7	/	40.4*	2.6
SMILES	SIRT5 block	CAL PDZ FP-1	S100A4 MyoIIA	CAL PDZ FP-2	DENV2 CPE	ERAP1 HTS inh
O=C(Cc1ccncc1)NCC[C@@H]1CC[C@@H](NC(=O)Nc2ccc(Cl)cc2)[C@@H](CO)O1	-1.4	/	-4.0	/	-4.8	2.2
Cc1ccc(/C=N\NC(=O)c2ccc(Cn3cc(Br)c([N+](=O)[O-])n3)o2)o1	1.2	-2.9	-3.9	-3.0	3.9	-0.6
O=C(Nc1nccs1)c1ccc2ccccc2n1	-5.7	-2.4	-2.7	34.6*	-1.3	0.3
C[C@@H]1CN([C@H](C)CO)S(=O)(=O)c2ccc(-c3cccc(C#N)c3)cc2O[C@H]1CN(C)C(=O)c1cccnc1	3.3	/	-4.3	/	3.0	-0.2
COc1ccc(-c2cnc3c(c2)C(=O)N([C@@H](C)CO)C[C@H](C)[C@@H](CN(C)Cc2ccccc2)O3)cc1	3.7	/	6.0	/	47.8*	-0.6
Cc1ccc(S(=O)(=O)N[C@@H]2CC[C@H](CCn3cc(-c4cccc(F)c4)nn3)O[C@H]2CO)cc1	-1.2	/	-7.4	/	-2.8	-1.1
CCN1C(=O)NC(c2ccccc2)C1=O (centres undefined)	-4.2	0.1	0.3	-3.3	-9.5	1.7
Cc1ccc(C(=O)O/N=C(\N)c2ccccn2)cc1	-2.0	-0.6	-4.2	-2.9	28.8*	0.4
Cc1ccc(NC(=O)NCCN2CCCCC2)cc1	-1.3	-0.3	-41.7	/	0.1	-2.3
C[C@@H]1CN([C@H](C)CO)C(=O)c2cc(NS(=O)(=O)c3ccc(Cl)cc3)ccc2O[C@@H](C)CCCCO[C@@H]1CN(C)C(=O)CCCN(C)C	-3.8	/	-13.4	/	22.4*	-4.6
Cc1noc(C)c1NC(=O)Nc1ccc2c(c1)C(=O)N([C@@H](C)CO)C[C@H](C)[C@@H](CN(C)Cc1ccc3c(c1)OCO3)OCCCC[C@@H](C)O2	/	/	/	/	-7.1	/
CCCCCNC(=O)c1[nH]c(C(F)(F)F)nc1-c1ccccc1	-5.9	/	-2.1	/	28.1*	-0.6
C[C@@H]1CN([C@H](C)CO)C(=O)c2ccccc2-c2ccccc2CO[C@@H]1CN(C)S(=O)(=O)c1ccsc1	-1.3	/	0.0	/	4.9	0.7
